Assay results reported in article PMC6001664 (Chemmedchem, 2018).
Converted amounts (≈) assume the structure as drawn. Like-named read-outs stand apart in the source and are kept apart here.

Experiments:
[1] = system: endogenous HIF in recombinant A549 lung carcinoma cell; test: HIF-reporter cell assay; format: cell-based
plasma EPO [2] = test: Plasma EPO in rats after oral dosing; format: in vivo; conditions: 4 h (Figure 7), BAY-908 50 mg kg^−1
HIF‐1α in HeLa cells = test: Induction of HIF-1α in HeLa cell cultures; format: cell-based; conditions: human HeLa cell cultures
major CYP isoforms = test: CYP profile; format: in vitro ADME
[3] = system: broad range of targets including 2‐OG‐dependent dioxygenases, metalloenzymes, nuclear hormone receptors and cell surface receptors; test: Lead profiling selectivity panel
EPO in HuH cells = test: EPO induction in hepatoma HuH cells; format: cell-based, human
[4] = Elimination of iron via urine in rats; format: in vivo; conditions: oral administration
[5] = system: hematocrit and reticulocytes; test: Hematocrit and reticulocytes in mice; format: in vivo
PHD1 [6] = molecular target: T1, PHD1 (Homo sapiens, UniProt Q96KS0); test: Biochemical HIF-PH enzyme assay; conditions: for dependence of potency (IC50) on Fe^2+ concentration: Fe^2+ varied in reaction buffer (3 μM and 30 μM, Figure 3); for LipE (lipophilic binding efficiency): LipE=pIC50−logD 7.5; for BEI (binding efficiency index): from pIC50 and molecular weight
In short: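 Human HIF-PH hydroxylates Pro564 of a HIF peptide (aa 556–574). The hydroxylated peptide binds europium-labelled recombinant VBC complex, and inhibition is read as lower fluorescence. Iron dependence was tested at 3 and 30 μM Fe²⁺. LipE = pIC50 − logD7.5; BEI derived from pIC50 and corrected molecular weight.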

Aqueous solubility = format: physicochemical; conditions: water
[7] = Pharmacokinetic studies in rats; format: in vivo; conditions: rat; for clearance: blood, iv, 2 mg/kg; for Relative bioavailability (Tylose suspension) / bioavailability as Tylose suspension: p.o.; for Relative bioavailability (Tylose suspension): 0.5 % Tylose in water vs solution; for bioavailability as Tylose suspension: 0.5 % Tylose in water
[8] = logD 7.5 by HPLC retention time correlation; format: physicochemical; conditions: pH 7.5
In short: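 logD at pH 7.5 was estimated by correlating HPLC retention times with those of reference compounds of known logD7.5.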

plasma EPO [9] = test: EPO mRNA / plasma EPO in mice; format: in vivo; conditions: for plasma EPO concentration: 4 h after p.o. dosing of 100 mg kg^−1, baseline ≈120 pg mL^−1
[10] = cited from earlier work
PHD1 [11] = molecular target: T1, PHD1; conditions: cited from earlier work
[12] = pKa determination by spectrophotometry; format: physicochemical; conditions: aqueous solution
PHD3 = conditions: salt-free compound; cited from earlier work
[13] = sodium salt; cited from earlier work
[14] = metabolite of molidustat; cited from earlier work
[15] = Homo sapiens, A549, read-out: EC50 HIF-reporter cell assay

T1 sequence (Q96KS0 whole entry, the tested form may be a part): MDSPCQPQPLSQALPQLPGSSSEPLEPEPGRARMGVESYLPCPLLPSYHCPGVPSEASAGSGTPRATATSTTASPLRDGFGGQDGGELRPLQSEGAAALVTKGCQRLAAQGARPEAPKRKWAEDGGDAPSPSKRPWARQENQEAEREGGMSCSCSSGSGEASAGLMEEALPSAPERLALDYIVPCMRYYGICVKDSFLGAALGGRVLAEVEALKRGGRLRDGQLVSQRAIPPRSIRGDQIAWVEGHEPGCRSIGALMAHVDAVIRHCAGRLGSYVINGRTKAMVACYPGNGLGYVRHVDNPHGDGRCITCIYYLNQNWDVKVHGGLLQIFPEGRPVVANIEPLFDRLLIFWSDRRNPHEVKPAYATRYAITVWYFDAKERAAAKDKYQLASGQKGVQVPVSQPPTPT

SMILES: Oc1c(-c2cccnc2)cnn1-c1ccccn1 [Compound 1, 1‐(Pyridin‐2‐yl)‐4‐(pyridin‐3‐yl)‐1H‐pyrazol‐5‐ol]
- EC50 [1, 15]: 4900 nM
- plasma EPO concentration in rats (plasma EPO [2]): increased
- concentration at which HIF‐1α was detected (HIF‐1α in HeLa cells): > 0.25 µM
- CYP profile / CYP inhibition (major CYP isoforms): clean
- selectivity profile in lead profiling panel [3]: favorable
- EC50 (EPO in HuH cells; Homo sapiens, read-out: EC50 EPO mRNA induction): 1900 nM
- increase in EPO concentration in the supernatant compared with baseline (EPO in HuH cells; human hepatoma HuH cells): threefold
- elimination of iron via urine [4]: did not result in any increased elimination of iron via urine
- hematocrit and reticulocytes [5]: increase
- IC50 (PHD1 [6]): 430 nM
- dependence of potency (IC50) on Fe^2+ concentration (PHD1 [6]): only minor changes
- LipE (lipophilic binding efficiency) (PHD1 [6]): 5.8
- BEI (binding efficiency index) (PHD1 [6]): 26.7
- solubility (Aqueous solubility): < 1 µg/mL
- clearance [7]: 48.3 mL/min/kg
- Relative bioavailability (Tylose suspension) [7]: 26%
- chromatographic logD [8]: 0.6
- plasma EPO concentration (plasma EPO [9]): ≈ 900 pg mL^−1
- EPO mRNA and plasma EPO levels / EPO induction (plasma EPO [9]; after i.p. and p.o. administration): increased

SMILES: Cc1nn(-c2ccccn2)c(O)c1-c1cccnc1 [Compound 3]
- IC50 (PHD1 [6]): 3500 nM

SMILES: O=c1c(-c2cccnc2)n[nH]n1-c1ccccn1 [Compound 4]
- IC50 (PHD1 [6]): 24000 nM

SMILES: S=c1c(-c2cccnc2)c[nH]n1-c1ccccn1 [Compound 5]
- IC50 (PHD1 [6]): 7500 nM

SMILES: Nc1c(-c2cccnc2)cnn1-c1ccccn1 [Compound 6]
- IC50 (PHD1 [6]): > 50000 nM

SMILES: COc1c(-c2cccnc2)cnn1-c1ccccn1 [Compound 8]
- IC50 (PHD1 [6]): > 50000 nM

SMILES: Cn1cc(-c2cccnc2)c(=O)n1-c1ccccn1 [Compound 9]
- IC50 (PHD1 [6]): > 50000 nM

SMILES: Oc1c(-c2cccnc2)ncnc1-c1ccccn1 [Compound 10]
- IC50 (PHD1 [6]): > 50000 nM

SMILES: Cc1ccnc(-n2[nH]cc(-c3cccnc3)c2=O)c1 [Compound 11]
- IC50 (PHD1 [6]): 340 nM

SMILES: Cc1ccc(-n2[nH]cc(-c3cccnc3)c2=O)nc1 [Compound 12]
- IC50 (PHD1 [6]): 1700 nM

SMILES: Cc1cccc(-n2[nH]cc(-c3cccnc3)c2=O)n1 [Compound 13]
- IC50 (PHD1 [6]): 8900 nM

SMILES: O=c1c(-c2cccnc2)c[nH]n1-c1cc(CO)ccn1 [Compound 17]
- IC50 (PHD1 [6]): 1500 nM

SMILES: O=c1c(-c2cccnc2)c[nH]n1-c1cc(COCc2ccccc2)ccn1 [Compound 18]
- IC50 (PHD1 [6]): 2900 nM

SMILES: COc1cc(-n2[nH]cc(-c3cccnc3)c2=O)ncn1 [Compound 20]
- IC50 (PHD1 [6]): 880 nM

SMILES: O=c1c(-c2cccnc2)c[nH]n1-c1cc(N2CCCCC2)ncn1 [Compound 22]
- IC50 (PHD1 [6]): 1500 nM

SMILES: O=c1c(-c2cccnc2)c[nH]n1-c1cc(N2CCOCC2)ncn1 [Compound 23]
- IC50 (PHD1 [6]): 180 nM

SMILES: CCOC(=O)c1ccc(-n2[nH]cc(-c3cccnc3)c2=O)nc1 [Compound 25]
- EC50 [1, 15]: 5300 nM
- IC50 (PHD1 [6]): 650 nM

SMILES: O=c1c(-c2cccnc2)c[nH]n1-c1ccc(COCc2ccccc2)cn1 [Compound 27]
- IC50 (PHD1 [6]): 1100 nM

SMILES: Cc1cncc(-c2cnn(-c3ccccn3)c2O)c1 [Compound 30]
- IC50 (PHD1 [6]): 1700 nM

SMILES: Cc1ccc(-c2c[nH]n(-c3ccccn3)c2=O)cn1 [Compound 31]
- IC50 (PHD1 [6]): 3200 nM

SMILES: COc1ccc(-c2c[nH]n(-c3ccccn3)c2=O)cn1 [Compound 33]
- IC50 (PHD1 [6]): 190 nM

SMILES: N#Cc1ccc(-c2c[nH]n(-c3ccccn3)c2=O)cn1 [Compound 34]
- IC50 (PHD1 [6]): 100 nM

SMILES: N#Cc1cncc(-c2cnn(-c3ccccn3)c2O)c1 [Compound 35]
- IC50 (PHD1 [6]): 1000 nM

SMILES: O=c1c(-c2cnccn2)c[nH]n1-c1ccccn1 [Compound 36]
- IC50 (PHD1 [6]): 28000 nM

SMILES: O=c1c(-n2cnc(C(F)(F)F)c2)c[nH]n1-c1ccccn1 [Compound 38]
- IC50 (PHD1 [6]): 150 nM

SMILES: O=c1c(-n2ccnn2)c[nH]n1-c1ccccn1 [Compound 41]
- EC50 [1, 15]: > 20000 nM
- IC50 (PHD1 [6]): 790 nM

SMILES: Cc1cn(-c2c[nH]n(-c3ccccn3)c2=O)nn1 [Compound 42]
- IC50 (PHD1 [6]): 330 nM

SMILES: Oc1c(-n2ccnc2)cnn1-c1cc(N2CCCCC2)ncn1 [Compound 44, 4‐(1H‐Imidazol‐1‐yl)‐1‐[6‐(piperidin‐1‐yl)pyrimidin‐4‐yl]‐1H‐pyrazol‐5‐ol]
- EC50 [1, 15]: 4900 nM
- plasma EPO concentration in rats (plasma EPO [2]): improved
- CYP profile / CYP inhibition (major CYP isoforms): not optimal
- early safety profile (Early safety profile): not optimal
- IC50 (PHD1 [6]): 500 nM
- LipE (lipophilic binding efficiency) (PHD1 [6]): 5.3
- BEI (binding efficiency index) (PHD1 [6]): 20.2
- solubility (Aqueous solubility): 520 µg/mL (≈ 1670 µM)
- clearance [7]: 21.7 mL/min/kg
- bioavailability as Tylose suspension [7]: remained unchanged
- Relative bioavailability (Tylose suspension) [7]: 97%
- chromatographic logD [8]: 1
- plasma EPO concentration (plasma EPO [9]): ≈ 3000 pg mL^−1

SMILES: Oc1c(-n2ccnn2)cnn1-c1cc(N2CCOCC2)ncn1 [Compound 45, 1‐[6‐(Morpholin‐4‐yl)pyrimidin‐4‐yl]‐4‐(1H‐1,2,3‐triazol‐1‐yl)‐1H‐pyrazol‐5‐ol]
- water uptake ([10]; 20–35 °C, normal pressure, >20 % relative humidity): up to 6 % w/w
- EC50 [1, 15]: 8400 nM
- plasma EPO concentration in rats (plasma EPO [2]): Very high EPO induction
- CYP profile / CYP inhibition (major CYP isoforms): favorable
- selectivity profile in lead profiling panel [3]: favorable
- change in potency on variation of Fe^2+ concentration (PHD1 [11]; Fe^2+ in the reaction buffer varied by a factor of 30): ≤ 2 fold
- IC50 (PHD1 [11]; biochemical assay, PHD1, HCl salt, ref 30 (WO2008067871 A1, example 72)): 490 nM
- dependence of potency (IC50) on Fe^2+ concentration (PHD1 [6]): independent
- LipE (lipophilic binding efficiency) (PHD1 [6]): 6.1
- BEI (binding efficiency index) (PHD1 [6]): 20.1
- solubility (Aqueous solubility): 140 µg/mL (≈ 445 µM)
- pK a [12]: 4.4
- IC50 (PHD3): 450 nM
- clearance [7]: 18.3 mL/min/kg
- bioavailability as Tylose suspension [7]: remained unchanged
- Relative bioavailability (Tylose suspension) [7]: 102%
- chromatographic logD [8]: 0.27
- plasma EPO concentration (plasma EPO [9]): ≈ 4000 pg mL^−1

SMILES: [Na+].[O-]c1c(-n2ccnn2)cnn1-c1cc(N2CCOCC2)ncn1 [Compound 84, Sodium 1‐[6‐(morpholin‐4‐yl)pyrimidin‐4‐yl]‐4‐(1 H ‐1,2,3‐triazol‐1‐yl)‐1H‐pyrazol‐5‐olate]
- water content ([10]; 20–35 °C, normal pressure): < 0.5 % w/w
- change of water content ([10]; relative humidity of up to 90 %): < 0.5 % w/w
- solubility in water [13]: 28000 µg/mL

SMILES: O=C(O)[C@H]1O[C@@H](n2cc(-n3ccnn3)c(=O)n2-c2cc(N3CCOCC3)ncn2)[C@H](O)[C@@H](O)[C@@H]1O [Compound 85, 1‐(Beta‐D‐glucopyranuronosyl)‐2‐[6‐(morpholin‐4‐yl)pyrimidin‐4‐yl]‐4‐(1H‐1,2,3‐triazol‐1‐yl)‐1,2‐dihydro‐3H‐pyrazol‐3‐one]
- CYP profile / CYP inhibition (major CYP isoforms): no relevant CYP inhibition
- excreted via urine [14]: 85 % of dose

SMILES: [Cl][Co][Cl] [cobalt chloride, reference compound]
- EC50 ([1]; read-out: EC50 HIF-reporter cell assay, A549 HIFRE2 luciferase reporter): ~50000 nM

SMILES: CC(=O)N(O)CCCCCNC(=O)CCC(=O)N(O)CCCCCNC(=O)CCC(=O)N(O)CCCCCN [deferoxamine, reference compound]
- EC50 [1, 15]: ~25000 nM
